Laboratory results reported in ChEMBL document CHEMBL4118097, “Selective Inhibitors of Dual Leucine Zipper Kinase (DLK, MAP3K12) with Activity in a Model of Alzheimer's Disease” (J Med Chem, 2017).
pKd: −log10 of the molar value.

Tests used:
[1] = target: Tyrosine-protein kinase Fes/Fps (Homo sapiens) (UniProt P07332); experiment: Inhibition of recombinant full length His-tagged human FES cytoplasmic domain expressed in baculovirus expression system at 1 uM by FRET assay relative to control
[2] = target: Mitogen-activated protein kinase 9 (Homo sapiens, UniProt P45984); experiment: Inhibition of recombinant full length His-tagged human JNK2 ([…]) expressed in baculovirus expression system at 1 uM by FRET assay relative to control
[3] = target: Tyrosine-protein kinase BTK (Homo sapiens) (UniProt Q06187); experiment: Inhibition of recombinant full length His-tagged human BTK cytoplasmic domain expressed in baculovirus expression system at 1 uM by FRET assay relative to control
[4] = target: Muscarinic acetylcholine receptor M2 (Homo sapiens) (UniProt P08172); experiment: Binding affinity to recombinant human M2 acetylcholine receptor at 10 uM relative to control
Summary of the method: (§1)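 Broad radioligand-binding and enzyme screening panel covering 42 targets (biogenic amine and neuropeptide receptors, ion channels, neurotransmitter transporters, acetylcholinesterase). Single test concentration of 10 μM. Results expressed as binding relative to control, with a hit defined as >50% of control.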

[5] = target: Insulin receptor-related protein (Homo sapiens) (UniProt P14616); experiment: Inhibition of recombinant GST-tagged human IRR cytoplasmic domain (944 to 1297 residues) expressed in baculovirus expression system at 1 uM by FRET relative to control
Summary of the method: (§2)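 Single-point screen at 1 μM compound in a 220-kinase panel run by Life Technologies (SelectScreen). Z′-LYTE format: phosphorylation of a labeled peptide substrate read by FRET. Values are reported as percent inhibition.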

[6] = target: Casein kinase I isoform epsilon (Homo sapiens) (UniProt P49674); experiment: Inhibition of CK1epsilon1 (unknown origin) at 1 uM by FRET assay relative to control
[7] = target: T1, Mitogen-activated protein kinase kinase kinase 12 (Homo sapiens, UniProt Q12852); experiment: Binding affinity to full length wild type human DLK (M1 to P859 residues) expressed in mammalian cells by KINOMEscan assay; format: cell-based
T1 sequence (Q12852 whole entry): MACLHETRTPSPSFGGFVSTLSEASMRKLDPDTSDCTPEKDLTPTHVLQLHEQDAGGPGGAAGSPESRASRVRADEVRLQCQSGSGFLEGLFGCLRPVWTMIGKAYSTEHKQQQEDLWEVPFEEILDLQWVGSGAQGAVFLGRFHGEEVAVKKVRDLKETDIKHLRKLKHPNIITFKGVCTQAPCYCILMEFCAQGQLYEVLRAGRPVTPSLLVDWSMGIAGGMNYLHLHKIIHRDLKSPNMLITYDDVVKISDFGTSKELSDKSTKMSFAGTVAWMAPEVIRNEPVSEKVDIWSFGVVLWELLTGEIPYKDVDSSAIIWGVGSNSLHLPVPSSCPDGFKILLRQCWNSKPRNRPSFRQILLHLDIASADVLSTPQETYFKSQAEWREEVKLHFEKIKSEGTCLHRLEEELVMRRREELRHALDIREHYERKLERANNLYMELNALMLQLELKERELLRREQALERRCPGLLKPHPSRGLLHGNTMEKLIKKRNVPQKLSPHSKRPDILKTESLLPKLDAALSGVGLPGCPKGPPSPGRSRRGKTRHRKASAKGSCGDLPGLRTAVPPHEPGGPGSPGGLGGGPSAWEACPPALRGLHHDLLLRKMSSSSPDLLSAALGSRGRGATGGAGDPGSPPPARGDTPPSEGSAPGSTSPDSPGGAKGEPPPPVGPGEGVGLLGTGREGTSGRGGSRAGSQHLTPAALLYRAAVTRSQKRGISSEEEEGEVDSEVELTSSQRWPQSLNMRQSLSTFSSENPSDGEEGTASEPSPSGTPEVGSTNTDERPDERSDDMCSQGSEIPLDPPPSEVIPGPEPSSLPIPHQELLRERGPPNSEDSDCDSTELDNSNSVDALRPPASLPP
Summary of the method: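 Binding measured in an outsourced KINOMEscan profiling service, run alongside the homologous kinase LZK; the value is reported as a dissociation constant (Kd).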

[8] = target: Opioid receptors; mu/kappa/delta (Homo sapiens) (UniProt P41145+P41143+P35372); experiment: Binding affinity to opiod receptor (unknown origin) receptor at 10 uM relative to control; format: protein assay; summary of the method: as §1
[9] = target: Protein kinase C beta type (Homo sapiens) (UniProt P05771); experiment: Inhibition of PKCbeta1 (unknown origin) at 1 uM by FRET assay relative to control
[10] = target: CDK2/Cyclin A2 (Homo sapiens) (UniProt P24941+P20248); experiment: Inhibition of recombinant full length His-tagged human CDK2/CyclinA expressed in baculovirus expression system at 1 uM by FRET assay relative to control
[11] = target: Interleukin-1 receptor-associated kinase 1 (Homo sapiens) (UniProt P51617); experiment: Inhibition of recombinant GST-tagged human IRAK1 (194 to 712 residues) expressed in baculovirus expression system at 1 uM by FRET relative to control; summary of the method: as §2
[12] = target: Dual specificity tyrosine-phosphorylation-regulated kinase 4 (Homo sapiens) (UniProt Q9NR20); experiment: Inhibition of full length recombinant GST-tagged human DYRK4 expressed in baculovirus expression system at 1 uM by FRET assay relative to control
[13] = target: Fibroblast growth factor receptor 1 (Homo sapiens) (UniProt P11362); experiment: Inhibition of recombinant His-tagged human FGFR1 cytoplasmic domain expressed in baculovirus expression system at 1 uM by FRET assay relative to control; summary of the method: as §2
[14] = target: Phosphatidylinositol 4,5-bisphosphate 3-kinase catalytic subunit alpha isoform (Homo sapiens) (UniProt P42336); experiment: Inhibition of PI3KA (unknown origin) at 1 uM by FRET assay relative to control
[15] = target: Serine/threonine-protein kinase PAK 3 (Homo sapiens) (UniProt O75914); experiment: Inhibition of recombinant full length His-tagged human PAK3 expressed in baculovirus expression system at 1 uM by FRET assay relative to control
[16] = target: MAP kinase-interacting serine/threonine-protein kinase 1 (Homo sapiens) (UniProt Q9BUB5); experiment: Inhibition of recombinant human N-terminal full length GST-tagged MKNK1 expressed in baculovirus at 1 uM by FRET assay relative to control
[17] = target: Calcium/calmodulin-dependent protein kinase kinase 2 (Homo sapiens) (UniProt Q96RR4); experiment: Inhibition of recombinant full length GST-tagged human CAMKK2 expressed in baculovirus expression system at 1 uM by FRET assay relative to control
Summary of the method: (§3)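 Single-concentration screen at 1 μM in Life Technologies SelectScreen, across a 220-kinase panel. Z′-LYTE format measures phosphorylation of a labeled peptide by FRET. Results are reported as percent inhibition.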

[18] = target: Dual specificity protein kinase TTK (Homo sapiens) (UniProt P33981); experiment: Inhibition of recombinant full length GST-tagged human TTK expressed in baculovirus expression system at 1 uM by FRET assay relative to control
[19] = target: Serine/threonine-protein kinase Nek4 (Homo sapiens) (UniProt P51957); experiment: Inhibition of recombinant full length GST-tagged human NEK4 expressed in baculovirus expression system at 1 uM by FRET assay relative to control; summary of the method: as §3

Sequence of Insulin receptor-related protein (Homo sapiens) (P14616 27-742 limits assumed): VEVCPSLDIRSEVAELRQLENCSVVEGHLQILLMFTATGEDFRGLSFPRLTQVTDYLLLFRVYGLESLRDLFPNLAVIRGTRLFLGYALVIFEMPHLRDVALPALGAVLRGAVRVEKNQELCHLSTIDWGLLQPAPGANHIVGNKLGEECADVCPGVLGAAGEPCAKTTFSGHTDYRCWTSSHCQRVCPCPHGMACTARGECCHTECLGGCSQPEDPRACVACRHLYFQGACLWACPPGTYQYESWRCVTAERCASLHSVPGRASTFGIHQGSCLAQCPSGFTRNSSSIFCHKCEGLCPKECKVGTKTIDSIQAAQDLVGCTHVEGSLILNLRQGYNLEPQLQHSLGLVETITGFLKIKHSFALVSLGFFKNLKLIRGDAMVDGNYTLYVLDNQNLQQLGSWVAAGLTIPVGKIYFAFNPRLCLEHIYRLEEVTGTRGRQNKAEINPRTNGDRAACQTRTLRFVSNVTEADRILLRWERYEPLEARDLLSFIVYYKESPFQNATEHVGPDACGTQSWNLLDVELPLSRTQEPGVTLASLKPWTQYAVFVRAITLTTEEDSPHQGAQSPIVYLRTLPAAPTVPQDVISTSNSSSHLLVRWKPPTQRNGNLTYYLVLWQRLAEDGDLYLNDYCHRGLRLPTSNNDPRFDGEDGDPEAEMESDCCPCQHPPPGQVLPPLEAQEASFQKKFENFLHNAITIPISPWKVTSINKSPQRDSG
Sequence of Insulin receptor-related protein (Homo sapiens) (P14616 747-1297 limits assumed): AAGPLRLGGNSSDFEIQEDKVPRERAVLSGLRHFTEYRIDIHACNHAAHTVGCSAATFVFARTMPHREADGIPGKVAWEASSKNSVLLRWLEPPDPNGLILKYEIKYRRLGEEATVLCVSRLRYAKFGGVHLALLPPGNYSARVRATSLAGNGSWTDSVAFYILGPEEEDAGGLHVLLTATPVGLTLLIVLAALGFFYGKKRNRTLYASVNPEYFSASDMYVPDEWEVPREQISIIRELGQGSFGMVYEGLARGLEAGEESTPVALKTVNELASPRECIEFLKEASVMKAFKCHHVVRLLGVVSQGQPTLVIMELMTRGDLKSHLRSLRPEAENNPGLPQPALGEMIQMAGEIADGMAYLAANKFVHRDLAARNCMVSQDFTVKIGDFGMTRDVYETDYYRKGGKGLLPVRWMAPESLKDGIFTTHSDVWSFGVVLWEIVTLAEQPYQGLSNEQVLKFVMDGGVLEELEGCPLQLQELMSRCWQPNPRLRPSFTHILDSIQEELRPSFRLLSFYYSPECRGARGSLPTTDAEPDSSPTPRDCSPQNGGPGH
Sequence of Mitogen-activated protein kinase 9 (P45984 whole entry, looked up, the tested form may be a part): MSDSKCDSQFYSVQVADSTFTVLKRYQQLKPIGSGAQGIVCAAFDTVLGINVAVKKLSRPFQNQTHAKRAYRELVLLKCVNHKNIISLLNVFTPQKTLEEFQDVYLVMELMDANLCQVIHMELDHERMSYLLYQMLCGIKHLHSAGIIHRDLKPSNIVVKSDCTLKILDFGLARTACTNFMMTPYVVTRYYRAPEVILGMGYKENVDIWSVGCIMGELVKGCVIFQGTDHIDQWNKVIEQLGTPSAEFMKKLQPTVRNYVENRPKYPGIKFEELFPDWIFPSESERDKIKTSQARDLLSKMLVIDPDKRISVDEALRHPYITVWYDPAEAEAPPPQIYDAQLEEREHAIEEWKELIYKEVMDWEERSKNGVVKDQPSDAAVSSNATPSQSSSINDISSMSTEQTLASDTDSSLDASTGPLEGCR
Sequence of Interleukin-1 receptor-associated kinase 1 (Homo sapiens) (P51617 whole entry, looked up, the tested form may be a part): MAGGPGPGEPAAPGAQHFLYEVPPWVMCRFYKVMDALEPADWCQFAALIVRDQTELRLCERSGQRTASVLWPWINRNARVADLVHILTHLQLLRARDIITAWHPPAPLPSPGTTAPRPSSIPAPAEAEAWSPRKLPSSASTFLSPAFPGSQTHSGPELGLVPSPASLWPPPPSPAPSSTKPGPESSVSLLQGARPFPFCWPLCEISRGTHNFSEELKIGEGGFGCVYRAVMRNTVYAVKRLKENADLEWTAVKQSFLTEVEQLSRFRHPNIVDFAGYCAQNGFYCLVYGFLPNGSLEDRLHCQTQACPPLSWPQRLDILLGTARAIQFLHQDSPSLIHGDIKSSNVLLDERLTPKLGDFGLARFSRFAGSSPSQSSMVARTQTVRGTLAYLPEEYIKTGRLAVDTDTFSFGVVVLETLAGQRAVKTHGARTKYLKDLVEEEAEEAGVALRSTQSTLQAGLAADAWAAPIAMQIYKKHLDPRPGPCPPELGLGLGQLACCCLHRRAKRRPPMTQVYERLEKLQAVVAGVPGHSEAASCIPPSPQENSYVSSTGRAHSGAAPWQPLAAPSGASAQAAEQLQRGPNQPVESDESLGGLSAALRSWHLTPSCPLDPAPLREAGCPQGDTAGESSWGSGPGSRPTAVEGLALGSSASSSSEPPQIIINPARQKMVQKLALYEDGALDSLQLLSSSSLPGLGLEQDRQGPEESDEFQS
Sequence of Serine/threonine-protein kinase PAK 3 (Homo sapiens) (O75914 whole entry, looked up): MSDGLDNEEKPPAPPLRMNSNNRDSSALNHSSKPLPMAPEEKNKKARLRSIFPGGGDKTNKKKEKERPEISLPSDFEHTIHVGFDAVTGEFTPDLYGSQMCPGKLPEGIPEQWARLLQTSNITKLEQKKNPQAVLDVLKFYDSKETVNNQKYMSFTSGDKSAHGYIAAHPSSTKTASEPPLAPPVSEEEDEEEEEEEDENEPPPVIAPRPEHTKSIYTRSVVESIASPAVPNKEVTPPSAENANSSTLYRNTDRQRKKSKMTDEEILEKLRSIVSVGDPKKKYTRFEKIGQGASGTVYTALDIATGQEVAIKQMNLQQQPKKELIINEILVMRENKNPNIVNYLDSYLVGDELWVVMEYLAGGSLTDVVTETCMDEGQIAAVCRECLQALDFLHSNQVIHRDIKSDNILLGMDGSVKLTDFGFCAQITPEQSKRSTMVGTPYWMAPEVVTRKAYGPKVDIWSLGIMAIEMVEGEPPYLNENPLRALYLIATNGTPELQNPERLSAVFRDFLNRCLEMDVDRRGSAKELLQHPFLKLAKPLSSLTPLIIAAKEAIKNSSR
Sequence of Calcium/calmodulin-dependent protein kinase kinase 2 (Homo sapiens) (Q96RR4 2-588 limits assumed): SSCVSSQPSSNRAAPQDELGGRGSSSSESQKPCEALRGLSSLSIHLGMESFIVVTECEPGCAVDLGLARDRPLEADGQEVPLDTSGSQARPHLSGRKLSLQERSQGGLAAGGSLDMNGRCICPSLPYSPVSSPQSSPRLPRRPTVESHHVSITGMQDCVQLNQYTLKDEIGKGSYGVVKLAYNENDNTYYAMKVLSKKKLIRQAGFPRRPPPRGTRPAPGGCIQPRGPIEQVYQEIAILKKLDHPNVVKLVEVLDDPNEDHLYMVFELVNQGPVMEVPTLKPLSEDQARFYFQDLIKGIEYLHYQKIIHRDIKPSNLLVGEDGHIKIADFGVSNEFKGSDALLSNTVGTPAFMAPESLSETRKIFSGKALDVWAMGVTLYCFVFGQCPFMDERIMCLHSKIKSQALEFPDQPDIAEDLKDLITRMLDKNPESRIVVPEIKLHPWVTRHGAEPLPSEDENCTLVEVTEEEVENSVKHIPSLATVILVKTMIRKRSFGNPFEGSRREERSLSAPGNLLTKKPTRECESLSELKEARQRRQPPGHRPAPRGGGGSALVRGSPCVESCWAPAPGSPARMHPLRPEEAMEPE
Sequence of Protein kinase C beta type (Homo sapiens) (P05771 2-671 limits assumed): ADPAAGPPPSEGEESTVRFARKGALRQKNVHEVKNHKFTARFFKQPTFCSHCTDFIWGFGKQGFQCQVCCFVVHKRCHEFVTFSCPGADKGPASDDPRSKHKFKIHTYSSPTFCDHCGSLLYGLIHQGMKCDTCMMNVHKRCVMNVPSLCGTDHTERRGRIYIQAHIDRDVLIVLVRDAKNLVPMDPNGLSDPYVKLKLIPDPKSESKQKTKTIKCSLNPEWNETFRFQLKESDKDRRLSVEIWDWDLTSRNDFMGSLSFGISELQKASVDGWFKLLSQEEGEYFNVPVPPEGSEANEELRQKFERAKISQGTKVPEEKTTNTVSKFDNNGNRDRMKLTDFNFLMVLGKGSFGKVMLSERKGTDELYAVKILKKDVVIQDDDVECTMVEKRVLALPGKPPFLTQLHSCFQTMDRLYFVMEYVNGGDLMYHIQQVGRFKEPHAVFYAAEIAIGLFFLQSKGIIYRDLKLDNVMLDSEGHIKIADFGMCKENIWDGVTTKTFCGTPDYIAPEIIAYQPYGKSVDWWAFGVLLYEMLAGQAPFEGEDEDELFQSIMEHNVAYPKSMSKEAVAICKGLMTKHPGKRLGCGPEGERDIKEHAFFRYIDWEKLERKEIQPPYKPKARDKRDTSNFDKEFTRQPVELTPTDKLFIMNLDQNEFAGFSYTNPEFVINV
Sequence of MAP kinase-interacting serine/threonine-protein kinase 1 (Homo sapiens) (Q9BUB5 whole entry, looked up): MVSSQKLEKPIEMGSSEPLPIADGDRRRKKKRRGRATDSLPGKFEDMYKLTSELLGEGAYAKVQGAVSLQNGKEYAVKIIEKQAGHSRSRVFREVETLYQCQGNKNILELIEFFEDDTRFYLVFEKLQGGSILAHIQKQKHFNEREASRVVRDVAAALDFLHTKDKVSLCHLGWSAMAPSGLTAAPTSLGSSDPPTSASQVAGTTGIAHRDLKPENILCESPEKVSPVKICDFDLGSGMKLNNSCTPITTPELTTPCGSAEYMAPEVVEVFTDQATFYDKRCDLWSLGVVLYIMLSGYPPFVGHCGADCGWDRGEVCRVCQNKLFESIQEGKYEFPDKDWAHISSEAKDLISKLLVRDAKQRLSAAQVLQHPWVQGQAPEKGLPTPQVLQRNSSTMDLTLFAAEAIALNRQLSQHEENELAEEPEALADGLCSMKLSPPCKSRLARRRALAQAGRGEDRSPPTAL

Row | SMILES | inhibition [1] | inhibition [2] | inhibition [3] | Activity [4] | inhibition [5] | inhibition [6] | pKd [7] | Activity [8] | inhibition [9] | inhibition [10] | inhibition [11] | inhibition [12] | inhibition [13] | inhibition [14] | inhibition [15] | inhibition [16] | inhibition [17] | inhibition [18] | inhibition [19]
1 | Nc1ncc(-c2cc([C@H]3[C@@H]4CN(C5COC5)C[C@@H]43)n(CC3CC3)n2)cc1C(F)(F)F | 21.1% | 0.6% | 19.9% | > 50% | 15.9% | 9.5% | 8.29 | > 50% | -7.3% | 4.3% | -6.1% | -1.6% | 3.4% | -9.8% | 17.2% | -3.8% | 8.7% | 11.2% | 2.4%
2 | CC(C)n1nc(-c2cnc(N)c(OC(F)(F)F)c2)cc1[C@H]1[C@@H]2CN(C3COC3)C[C@@H]21 | 17.1% | 4.4% | 9.9% | > 50% | 32.7% | 1.5% | 7.96 | > 50% | 1.1% | 5.7% | 8% | -1.4% | 2.4% | -2.7% | 3.6% | 1.1% | 1.5% | 14.2% | 0.1%
